Assay [1] is described as follows: Growth inhibition of HPV-16 transformed human CCD-1106 cells after 72 hrs by MTT assay. The settings on record: CCD-1106, 72 h. Type of assay: functional. Summed up: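 Cells were seeded at 10,000 cells/well in keratinocyte serum-free medium with L-glutamine, bovine pituitary extract and EGF, at 37 °C under 5% CO2, and attached overnight. Eight drug concentrations were run with six in-plate replicates, DMSO <1%, for 72 h. MTT (0.5 mg/ml) was added for 2 h, formazan was dissolved in 90% isopropanol/10% DMSO and A590 was read. Growth is expressed relative to the untreated control.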

A short description of assay [2]: Antioxidant activity in bovine brain assessed as inhibition of iron-ascorbate-induced lipid peroxidation by thiobarbituric acid test. The format is functional, tissue-based, Bos taurus. The method in brief:
(§1)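 Hit compounds were tested for inhibition of lipid peroxidation by the thiobarbituric acid (TBA) assay. Propyl gallate served as the standardizing positive control, tested at 100 µM.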

For assay [3], the target named is Epidermal growth factor receptor (Homo sapiens) (UniProt P00533). Briefly: Inhibition of EGFR-mediated ERK1 phosphorylation in HPV-16 transformed human CCD-1106 cells at 161.1 uM after 30 mins by densitometric analysis. The format is cell-based. The method in brief:
(§2)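 CCD-1106 cells were treated with compound for 30 min at 37 °C, then stimulated with EGF. Lysates were separated by SDS-PAGE, blotted to nitrocellulose and blocked in 3% BSA/NaTT. Blots were probed with p-ERK (E-4) or p-p38 (D-8) antibodies, detected by ECL and quantified by densitometry.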

Assay [4] shares this target. Briefly: Inhibition of phosphorylated EGFR dimerization in HPV-16 transformed human CCD-1106 cells at 134.5 uM after 30 mins by densitometric analysis. The format is cell-based. Summed up:
(§3)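 CCD-1106 cells were exposed to compounds for 30 min at 37 °C, then stimulated with EGF 50 ng/mL for 10 min. They were cross-linked with 2 mM BS3 for 30 min at room temperature and quenched with Tris (pH 7.5). Lysates were run on SDS-PAGE and immunoblotted for phospho-EGFR (Tyr1173) and total EGFR. The ~340 kDa dimer band was quantified by densitometry against the no-inhibitor control.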

Assay [5] has the same target. Briefly: Inhibition of EGFR-mediated ERK1 phosphorylation in HPV-16 transformed human CCD-1106 cells at 120.7 uM after 30 mins by densitometric analysis. The format is cell-based. The method in brief: as §2
For assay [6] the target is unchanged. As to the kind of experiment: Inhibition of EGFR-mediated ERK2 phosphorylation in HPV-16 transformed human CCD-1106 cells at 120.7 uM after 30 mins by densitometric analysis. Type of assay: cell-based. Summed up: as §2
The target is the same in assay [7]. Briefly: Inhibition of phosphorylated EGFR dimerization in HPV-16 transformed human CCD-1106 cells at 123.6 uM after 30 mins by densitometric analysis. The format is cell-based. Summed up: as §3
For assay [8], the species on record is Bos taurus. As to the kind of experiment: Antioxidant activity in bovine brain assessed as inhibition of iron-ascorbate-induced lipid peroxidation at 100 uM by thiobarbituric acid test. Type of assay: functional, tissue-based. Summed up: as §1
The target of assay [9] is Epidermal growth factor receptor (Homo sapiens) (UniProt P00533). Briefly: Inhibition of phosphorylated EGFR dimerization in HPV-16 transformed human CCD-1106 cells at 155.4 uM after 30 mins by densitometric analysis. Type of assay: cell-based. The method in brief: as §3
Epidermal growth factor receptor (Homo sapiens), sequence (P00533 whole entry): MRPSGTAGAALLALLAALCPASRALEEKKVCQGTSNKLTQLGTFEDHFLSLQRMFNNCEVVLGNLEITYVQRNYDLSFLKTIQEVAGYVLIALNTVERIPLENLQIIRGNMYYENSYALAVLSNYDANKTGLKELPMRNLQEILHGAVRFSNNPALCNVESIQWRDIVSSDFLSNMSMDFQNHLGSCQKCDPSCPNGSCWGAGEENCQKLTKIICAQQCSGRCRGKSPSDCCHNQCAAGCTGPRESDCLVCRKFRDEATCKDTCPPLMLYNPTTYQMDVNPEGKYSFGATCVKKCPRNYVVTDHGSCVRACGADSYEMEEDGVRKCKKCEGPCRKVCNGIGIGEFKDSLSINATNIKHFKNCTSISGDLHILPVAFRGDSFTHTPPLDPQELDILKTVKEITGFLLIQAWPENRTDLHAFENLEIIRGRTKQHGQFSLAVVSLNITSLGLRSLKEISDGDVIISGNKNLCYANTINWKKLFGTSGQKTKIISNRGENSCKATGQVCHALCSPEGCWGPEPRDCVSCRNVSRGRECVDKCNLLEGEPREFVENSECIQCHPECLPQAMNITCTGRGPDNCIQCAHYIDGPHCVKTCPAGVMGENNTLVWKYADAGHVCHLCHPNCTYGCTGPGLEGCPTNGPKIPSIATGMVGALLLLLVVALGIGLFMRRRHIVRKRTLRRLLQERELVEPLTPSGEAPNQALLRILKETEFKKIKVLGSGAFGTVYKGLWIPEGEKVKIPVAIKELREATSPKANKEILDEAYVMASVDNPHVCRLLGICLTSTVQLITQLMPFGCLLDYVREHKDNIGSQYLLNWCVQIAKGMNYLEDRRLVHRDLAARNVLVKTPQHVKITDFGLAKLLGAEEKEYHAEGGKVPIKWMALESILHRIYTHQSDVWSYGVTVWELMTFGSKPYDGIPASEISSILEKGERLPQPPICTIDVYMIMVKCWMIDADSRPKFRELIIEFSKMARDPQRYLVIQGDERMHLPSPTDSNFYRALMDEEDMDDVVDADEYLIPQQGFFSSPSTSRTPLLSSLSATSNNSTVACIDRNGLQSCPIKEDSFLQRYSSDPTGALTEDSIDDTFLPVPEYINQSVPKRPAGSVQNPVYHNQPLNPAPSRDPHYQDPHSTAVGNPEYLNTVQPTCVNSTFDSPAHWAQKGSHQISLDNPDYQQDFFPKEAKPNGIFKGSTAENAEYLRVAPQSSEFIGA
For assay [10] the target is unchanged. As to the kind of experiment: Inhibition of EGFR-mediated ERK1 phosphorylation in HPV-16 transformed human CCD-1106 cells at 153 uM after 30 mins by densitometric analysis. The format is cell-based. Summed up: as §2
Assay [11] has the same target. Briefly: Inhibition of EGFR-mediated ERK2 phosphorylation in HPV-16 transformed human CCD-1106 cells at 153 uM after 30 mins by densitometric analysis. Type of assay: cell-based. Summed up:
as §2

pIC50: −log10 of the molar value.

Regarding `CCOC(=O)C1=C(C)NC(C)=C(C(=O)OCC)C1c1ccc(-c2ccc(Br)cc2)o1`, the GI50 in assay [1] (read-out: GI50) turned out to be 4.09 µM. The pIC50 in [2] was 3.40. The inhibition in [3] came out at 12%; in assay [4], 47%.
Consider `CCOc1cc(/C=N\Nc2nc3c(c(=O)n(C)c(=O)n3C)n2Cc2ccc(C)cc2)ccc1O`, for which the values for the GI50 in assay [1] (read-out: GI50) and in assay [1] (read-out: pGI50 (converted)) were 9.75 µM and 9.77 µM, respectively.
Turning to `CC(C)C(=O)NNC(=O)c1c(O)c2ccccc2n(C)c1=O`, in [1] (read-out: GI50), the GI50 came to 14.9 µM. The inhibition in assay [5] was found to be 42%; in [6] it was 33%; in [7], 16%. For the same compound, the negative-log IC50 (pIC50) in [2] was 2.47.
Take `CCCOC(=O)c1cc(O)c(O)c(O)c1`: the inhibition in assay [8] was found to be 70%.
Consider `CCOc1cc(/C=N\Nc2nc3c(c(=O)n(C)c(=O)n3C)n2Cc2ccc([N+](=O)[O-])cc2)cc(OCC)c1OCC`, for which the GI50 in [1] (read-out: GI50) was 18.9 µM; in assay [1] (read-out: pGI50 (converted)), 19.1 µM.
The like results for `CCOc1cc(/C=N\Nc2nc3c(c(=O)n(C)c(=O)n3C)n2Cc2ccccc2C(=O)O)ccc1O` were, in that order, 178 µM and 178 µM.
The corresponding values for `CCOc1cc(/C=N\Nc2nc3c(c(=O)n(C)c(=O)n3C)n2Cc2ccccc2)cc(OCC)c1OCC` are 4.65 µM and 4.68 µM.
The corresponding values for `CCOc1cc(/C=N\Nc2nc3c(c(=O)n(C)c(=O)n3C)n2Cc2ccccc2OC)cc(OCC)c1OCC` are 5.16 µM and 5.13 µM.
With `O=C(Nc1ccccc1C(=O)c1ccccc1)c1cc([N+](=O)[O-])cc([N+](=O)[O-])c1`, the GI50 in [1] (read-out: GI50) was determined as 123 µM. Besides, in assay [2], the pIC50 is 1.33. In addition, the inhibition stood at 52% in [9], 28% in assay [10] and 20% in assay [11].
Take `CCOC(=O)c1ccccc1Cn1c(N/N=C\c2ccc(O)c(OCC)c2)nc2c1c(=O)n(C)c(=O)n2C`: the GI50 in assay [1] (read-out: GI50) was 106 µM; in [1] (read-out: pGI50 (converted)), 107 µM.

These data come from ChEMBL document CHEMBL2146365, “Design and synthesis of EGFR dimerization inhibitors and evaluation of their potential in the treatment of psoriasis” (Bioorg Med Chem, 2012).
